The structures appear in SMILES notation. Some results are limits rather than exact numbers.

For this test, the system named is LNCaP. The test can be described thus: Cytotoxicity against human LNCAP cells after 48 hrs by MTT assay. The test is classed as functional, cell-based. In a few lines:
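LNCaP cells (ATCC CRL1740) grown in RPMI with 10% FBS, streptomycin and penicillin at 37 °C, 5% CO2. Seeded 2 × 10^5 cells/well and exposed to a range of compound concentrations for 48 h at 37 °C. MTT was then added for 4 h at 37 °C. Formazan was dissolved in DMSO and absorbance read at 540 nm. IC50 derived; run in triplicate.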
(In general: Formazan colour is commonly taken as a measure of viable cells.)
The IC50 is the concentration that gives 50% inhibition. On to `COc1cc(/C=C/C(=O)OCCCCCCCCCCCCCCCCCCCCCCCCOC(=O)/C=C/c2ccc(O)c(OC)c2)ccc1O`, for which the IC50 is over 100 µM. As to `CCCCC/C=C\C/C=C\CCCCCCCC(=O)OC(CO)COC(=O)CCCCCCC/C=C/C/C=C/CCCCC` (stereo unspecified), the IC50 is over 100 µM. Consider `CCCCC/C=C\C/C=C\CCCCCCCC(=O)OCC(O)COC(=O)CCCCCCCCCCCCCCCCCC` (stereo unspecified), for which the IC50 is over 100 µM.

Consider `CCCCC/C=C\C/C=C\CCCCCCCC(=O)OCC(O)CO` (stereo unspecified), for which the IC50 is over 100 µM.

`CCCCC/C=C\C/C=C/CCCCCCCC(=O)OCC(O)COC(=O)CCCCCCC/C=C\CCCCCCCC` (stereo unspecified) showed an IC50 of over 100 µM. Regarding `COc1cc([C@@H]2c3cc(O)c(OC)cc3C=C(C(=O)NCCc3ccc(O)cc3)[C@H]2C(=O)NCCc2ccc(O)cc2)ccc1O` [CANNABISIN D], half-maximal inhibition (IC50) was put at 81 µM. In turn, `COc1cc(/C=C(C(=O)NCCc2ccc(O)cc2)\C(=C/c2ccc(O)c(OC)c2)C(=O)NCCc2ccc(O)cc2)ccc1O` [CANNABISIN G] showed an IC50 of 76 µM. To `CCCCCCCCCCCCCCCCCC(=O)OCC(O)CO` (stereo unspecified) [GLYCERYL MONOSTEARATE] belongs over 100 µM; to `COc1cc([C@@H]2Oc3c(OC)cc(/C=C/C(=O)NCCc4ccc(O)cc4)cc3[C@H]2C(=O)NCCc2ccc(O)cc2)ccc1O` [GROSSAMIDE], 33 µM. To `COc1cc(/C=C(C(=O)NCCc2ccc(O)cc2)/C(=C/c2ccc(O)c(OC)c2)C(=O)NCCc2ccc(O)cc2)ccc1O` [HYOSCYAMIDE] belongs over 100 µM; to `COc1cc(/C=C/C(=O)NCCc2ccc(O)cc2)ccc1O` [N-TRANS-FERULOYL TYRAMINE], over 100 µM.

The record behind these values is ChEMBL document CHEMBL1159323, “Lignanamides and nonalkaloidal components of Hyoscyamus niger seeds” (J Nat Prod, 2002).
